# From ChEMBL document CHEMBL1138349 (J Med Chem, 2007)
# Experiments:
# [1] = molecular target: T1, Muscarinic acetylcholine receptor M1 (Homo sapiens, UniProt P11229); assay: Displacement of [N-methyl-3H]scopolamine from human recombinant muscarinic M1 receptor expressed in CHO cells; type: cell-based
# T1 sequence (P11229 whole entry): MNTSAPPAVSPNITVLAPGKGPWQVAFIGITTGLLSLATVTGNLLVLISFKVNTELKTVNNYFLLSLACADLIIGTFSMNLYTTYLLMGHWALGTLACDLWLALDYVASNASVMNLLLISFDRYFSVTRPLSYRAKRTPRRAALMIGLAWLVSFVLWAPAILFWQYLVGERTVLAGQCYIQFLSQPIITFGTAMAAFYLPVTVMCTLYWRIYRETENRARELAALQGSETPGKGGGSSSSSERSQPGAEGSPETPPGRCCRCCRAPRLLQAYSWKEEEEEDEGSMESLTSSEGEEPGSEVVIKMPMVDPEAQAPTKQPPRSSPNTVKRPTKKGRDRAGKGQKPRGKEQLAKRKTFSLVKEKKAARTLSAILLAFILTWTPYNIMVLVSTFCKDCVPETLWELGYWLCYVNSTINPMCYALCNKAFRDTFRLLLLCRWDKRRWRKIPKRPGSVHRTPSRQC
# hERG (KCNH2) = hERG (KCNH2) (Homo sapiens, UniProt Q12809); assay: Inhibition of human hERG current at 1 uM
# [2] = Clearance in rat at 5 mg/kg, po and 5 mg/kg, iv; type: ADME, organism-based; conditions: in vivo
# [3] = Volume of distribution at steady state in rat at 5 mg/kg, po and 5 mg/kg, iv; type: ADME, organism-based; conditions: in vivo, read-out: Vdss
# [4] = Total mean residence time in rat at 5 mg/kg, po; type: ADME, organism-based; set-up: dose 5 mg/kg, route oral; conditions: in vivo
# [5] = Half life in rat at 5 mg/kg, po; type: ADME, organism-based; set-up: dose 5 mg/kg, route oral; conditions: in vivo
# [6] = Oral bioavailability in rat at 5 mg/kg; type: ADME, organism-based; conditions: in vivo
# [7] = Clearance in cynomolgus monkey at 5 mg/kg, po and 1.5 mg/kg, iv; type: ADME, organism-based, Macaca fascicularis; conditions: in vivo
# [8] = Volume of distribution at steady state in cynomolgus monkey at 5 mg/kg, po and 1.5 mg/kg, iv; type: ADME, organism-based, Macaca fascicularis; conditions: in vivo, read-out: Vdss
# [9] = Total mean residence time in cynomolgus monkey at 5 mg/kg, po; type: ADME, organism-based, Macaca fascicularis; set-up: dose 5 mg/kg, route oral; conditions: in vivo
# [10] = Half life in cynomolgus monkey at 5 mg/kg, po; type: ADME, organism-based, Macaca fascicularis; set-up: dose 5 mg/kg, route oral; conditions: in vivo
# [11] = Oral bioavailability in cynomolgus monkey at 5 mg/kg; type: ADME, organism-based, Macaca fascicularis; conditions: in vivo
# Rattus norvegicus = assay: Inhibition of plasma DPP4 activity in Han Wistar rat at 1 mg/kg, po after 7 hrs; conditions: read-out: Inhibition
# Canis familiaris = assay: Inhibition of plasma DPP4 activity in Beagle dog at 1 mg/kg, po after 7 hrs; conditions: Canis lupus familiaris, read-out: Inhibition
# Rhesus monkey = assay: Inhibition of plasma DPP4 activity in rhesus monkey at 1 mg/kg, po after 7 hrs; conditions: Macaca mulatta, read-out: Inhibition
# [12] = Aqueous solubility at pH 7.4; type: physicochemical; conditions: buffer
# Summary of the method: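 Solubility was measured in aqueous medium at physiological pH 7.4, using a crystalline modification of the free base.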
# [13] = Distribution coefficient, log D at pH 7.4; type: physicochemical; conditions: octanol/water
# [14] = Dissociation constant, pKa corresponding to the protonation of the quinazoline; type: physicochemical
# Mus musculus [15] = assay: Reduction in plasma glucose excursion in db/db C57BL/KSJ mouse at 0.1 mg/kg, po by oral glucose tolerance test; conditions: read-out: Inhibition
# Mus musculus [16] = assay: Reduction in plasma glucose excursion in db/db C57BL/KSJ mouse at 1 mg/kg, po by oral glucose tolerance test; conditions: read-out: Inhibition
# Mus musculus [17] = assay: Inhibition of plasma DPP4 activity in db/db C57BL/KSJ mouse at 1 mg/kg, po after 30 mins of glucose administration; conditions: 0.5 h, read-out: Inhibition
# [18] = Dissociation constant, pKa corresponding to the protonation of the primary amino group; type: physicochemical
# hERG (KCNH2), sequence (Q12809 whole entry): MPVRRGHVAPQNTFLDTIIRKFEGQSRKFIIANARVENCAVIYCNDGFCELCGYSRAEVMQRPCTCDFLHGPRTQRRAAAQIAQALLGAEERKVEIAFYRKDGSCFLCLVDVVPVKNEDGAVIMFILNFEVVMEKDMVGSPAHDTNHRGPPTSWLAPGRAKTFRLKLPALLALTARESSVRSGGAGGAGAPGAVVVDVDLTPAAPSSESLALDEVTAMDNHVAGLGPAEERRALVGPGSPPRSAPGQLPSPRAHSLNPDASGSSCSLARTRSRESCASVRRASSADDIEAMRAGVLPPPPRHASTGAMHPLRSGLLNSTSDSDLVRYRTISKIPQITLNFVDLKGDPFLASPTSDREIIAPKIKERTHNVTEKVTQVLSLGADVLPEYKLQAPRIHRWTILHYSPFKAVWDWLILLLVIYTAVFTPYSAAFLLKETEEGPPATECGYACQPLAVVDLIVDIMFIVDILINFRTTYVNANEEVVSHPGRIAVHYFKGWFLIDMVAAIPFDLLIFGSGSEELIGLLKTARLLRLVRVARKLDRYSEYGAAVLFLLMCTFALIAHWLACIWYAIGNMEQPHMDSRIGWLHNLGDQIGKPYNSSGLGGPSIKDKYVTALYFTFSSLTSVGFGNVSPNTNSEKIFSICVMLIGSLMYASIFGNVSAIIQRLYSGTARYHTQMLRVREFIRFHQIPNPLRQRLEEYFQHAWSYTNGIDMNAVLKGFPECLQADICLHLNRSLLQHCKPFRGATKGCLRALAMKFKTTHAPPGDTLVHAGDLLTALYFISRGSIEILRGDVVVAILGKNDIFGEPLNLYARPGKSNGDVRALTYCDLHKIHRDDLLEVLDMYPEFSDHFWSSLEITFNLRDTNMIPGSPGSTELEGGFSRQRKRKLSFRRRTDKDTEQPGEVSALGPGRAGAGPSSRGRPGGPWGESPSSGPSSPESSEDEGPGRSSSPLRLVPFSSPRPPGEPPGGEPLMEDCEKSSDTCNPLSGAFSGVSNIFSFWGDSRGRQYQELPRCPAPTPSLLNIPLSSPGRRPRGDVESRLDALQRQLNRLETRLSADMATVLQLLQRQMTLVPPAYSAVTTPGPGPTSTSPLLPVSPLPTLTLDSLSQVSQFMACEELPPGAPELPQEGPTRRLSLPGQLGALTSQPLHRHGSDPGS
smiles,measurement,setting,value
CC(C)=CCn1c(N2CCC[C@H](N)C2)nc2c1c(=O)n(CC(=O)c1ccccc1)c(=O)n2C,IC50,[1],0.05 µM
CC#CCn1c(N2CCC[C@@H](N)C2)nc2c1c(=O)n(CC(=O)c1ccccc1)c(=O)n2C,IC50,[1],6.16 µM
CC#CCn1c(N2CCC[C@H](N)C2)nc2c1c(=O)n(CC(=O)c1ccccc1)c(=O)n2C,IC50,[1],1.13 µM
CC#CCn1c(N2CCC[C@@H](N)C2)nc2c1c(=O)n(CC(=O)c1ccccc1OCC(=O)NC)c(=O)n2C,residual activity at 1 µM,hERG (KCNH2),88%
same,IC50,[1],1.17 µM
CC(C)=CCn1c(N2CCC[C@@H](N)C2)nc2c1c(=O)n(CC(=O)c1ccccc1)c(=O)n2C,IC50,[1],0.025 µM
CC#CCn1c(N2CCC[C@@H](N)C2)nc2c1c(=O)n(Cc1nc(C)cc3ccccc13)c(=O)n2C,residual activity at 1 µM,hERG (KCNH2),78%
same,IC50,[1],0.43 µM
CC(C)=CCn1c(N2CCC[C@H](N)C2)nc2c1c(=O)n(Cc1nccc3ccccc13)c(=O)n2C,residual activity at 1 µM,hERG (KCNH2),51%
same,IC50,[1],0.026 µM
CC#CCn1c(N2CCC[C@@H](N)C2)nc2c1c(=O)n(Cc1ccc(OC)cc1)c(=O)n2C,residual activity at 1 µM,hERG (KCNH2),51%
same,IC50,[1],0.518 µM
CC(C)=CCn1c(N2CCC[C@@H](N)C2)nc2c1c(=O)n(Cc1nccc3ccccc13)c(=O)n2C,residual activity at 1 µM,hERG (KCNH2),51%
same,IC50,[1],0.005 µM
CC#CCn1c(N2CCC[C@@H](N)C2)nc2c1c(=O)n(Cc1nc(C)c3ccccc3n1)c(=O)n2C [LINAGLIPTIN],IC50,[1],0.295 µM
same,clearance,[2],2.24 L/h/kg
same,Vd,[3],5.4 L/kg
same,MRT,[4],14.3 h
same,half-life,[5],35.9 h
same,bioavailability,[6],50.7%
same,clearance,[7],0.948 L/h/kg
same,Vd,[8],15.8 L/kg
same,MRT,[9],17.4 h
same,half-life,[10],41.4 h
same,bioavailability,[11],50.1%
same,inhibition in vivo at 1 mg/kg,Rattus norvegicus,> 70%
same,inhibition in vivo at 1 mg/kg,Canis familiaris,> 70%
same,inhibition in vivo at 1 mg/kg,Rhesus monkey,> 70%
same,solubility,[12],> 5 mg/mL
same,logD,[13],0.4
same,pKa,[14],1.9
same,inhibition in vivo at 0.1 mg/kg,Mus musculus [15],15%
same,inhibition in vivo at 1 mg/kg,Mus musculus [16],66%
same,inhibition in vivo at 1 mg/kg,Mus musculus [17],76%
same,pKa,[18],8.6
